Measurements taken from ChEMBL document CHEMBL1671831, “TSPO 18 kDa (PBR) Targeted Photosensitizers for Cancer Imaging (PET) and PDT” (ACS Med Chem Lett, 2011).
pIC50, pKd: −log10 of the molar value. Blank lines part the entries; values can stand above or below the molecule they belong to. Calls of active or inactive are those of the source. The rule behind the calls is not given here.

Experiments:
[1] = Drug level in human U87 cells xenografted in BALB/c mouse after 24 hrs […]; format: ADME, cell-based, U-87MG ATCC; conditions: in vivo, in the assay text read “nude mouse” for “BALB/c mouse”
Outline: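 Nude mice bearing U87 tumours given the 124I-labelled agent. Tumour and organ uptake taken by biodistribution 24 h after injection. Mean with standard deviation.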

Translocator protein [2] = biological target: T1, Translocator protein (Homo sapiens, UniProt P30536); test: Displacement of [3H]-PK11195 from PBR after 1 hr by scintillation counting
T1 sequence (P30536 whole entry): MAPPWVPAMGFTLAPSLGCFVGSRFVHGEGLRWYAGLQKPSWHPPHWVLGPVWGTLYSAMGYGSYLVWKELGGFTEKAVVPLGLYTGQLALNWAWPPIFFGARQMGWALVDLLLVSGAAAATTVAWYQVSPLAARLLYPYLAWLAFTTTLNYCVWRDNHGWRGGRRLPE

Blood = test: Drug level in […] cells xenografted BALB/c mouse blood after 24 hrs by microPET analysis; format: ADME, cell-based; conditions: in vivo
Outline: (§1)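 Balb/c mice bearing EMT6 tumours given the 124I-labelled agent. Uptake in organs and tumour taken by biodistribution 24 h after injection, with microPET coronal emission imaging. Mean with standard deviation.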

Muscle tissue = test: Drug level in […] cells xenografted BALB/c mouse muscle after 24 hrs by microPET analysis; format: ADME, cell-based; conditions: in vivo; outline: as §1
Spleen = test: Drug level in […] cells xenografted BALB/c mouse spleen after 24 hrs by microPET analysis; format: ADME, cell-based; conditions: in vivo; outline: as §1
Kidney = test: Drug level in […] cells xenografted BALB/c mouse kidney after 24 hrs by microPET analysis; format: ADME, cell-based; conditions: in vivo; outline: as §1
Lung = test: Drug level in […] cells xenografted BALB/c mouse lungs after 24 hrs by microPET analysis; format: ADME, cell-based; conditions: in vivo; outline: as §1
Heart = test: Drug level in […] cells xenografted BALB/c mouse heart after 24 hrs by microPET analysis; format: ADME, cell-based; conditions: in vivo; outline: as §1
Liver = test: Drug level in […] cells xenografted BALB/c mouse liver after 24 hrs by microPET analysis; format: ADME, cell-based; conditions: in vivo; outline: as §1
[3] = Drug level in […] cells xenografted BALB/c mouse gut after 24 hrs by microPET analysis; format: ADME, cell-based; conditions: in vivo; outline: as §1
Stomach = test: Drug level in […] cells xenografted BALB/c mouse stomach after 24 hrs by microPET analysis; format: ADME, cell-based; conditions: in vivo; outline: as §1
Brain = test: Drug level in […] cells xenografted BALB/c mouse brain after 24 hrs by microPET analysis; format: ADME, cell-based; conditions: in vivo; outline: as §1
MDA-MB-231 [4] = test: Cellular uptake in human MDA-MB-231 cells at 0.1 uM by fluorescence spectroscopy; format: ADME, cell-based; conditions: mda-mb-231, 0.1 µM
Outline: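 MDA-MB-231 cells. Uptake measured by fluorescence spectroscopy with excitation at 412 nm and emission scanned from 550 to 750 nm (maximum at 678 nm). Conjugate uptake compared with and without the TSPO ligand PK 11195 analogue.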

Translocator protein [5] = biological target: T1, Translocator protein; test: Binding affinity to PBR
MDA-MB-231 [6] = test: Antitumor activity against human MDA-MB-231 cells xenografted in SCID mouse assessed as tumor free mouse at 5 umol/kg measured on day 60; format: functional
MDA-MB-231 [7] = test: Drug level in human MDA-MB-231 cells xenografted in SCID mouse after 24 hrs by microPET analysis; format: functional, cell-based
Outline: (§2)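 Scid mice bearing MDA-231 tumours given the 124I-labelled conjugate at 50 μCi (about 40 ng) per mouse. MicroPET coronal emission imaging at 24, 48, 72 and 96 h after injection, plus biodistribution with three mice per group. Mean with standard deviation.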

MDA-MB-231 [8] = test: Drug level in human MDA-MB-231 cells xenografted in SCID mouse after 48 to 96 hrs by microPET analysis; format: functional, cell-based; conditions: tested as the 124I-labelled form; outline: as §2

- Drug uptake [1]: Not Active
Structure (SMILES): CCC(C)N(C)C(=O)c1cc2ccccc2c(-c2ccccc2[124I])n1 (stereo unspecified)

- pIC50 (Translocator protein [2]): 6.21
- Drug uptake (Blood): Not Active
- Drug uptake (Muscle tissue): Not Active
- Drug uptake (Spleen): Not Active
- Drug uptake (Kidney): Not Active
- Drug uptake (Lung): Not Active
- Drug uptake (Heart): Not Active
- Drug uptake (Liver): Not Active
- Drug uptake [3]: Not Active
- Drug uptake (Stomach): Not Active
- Drug uptake (Brain): Not Active
Structure (SMILES): CCC(C)N(C)C(=O)c1cc2ccccc2c(-c2ccccc2I)n1 (stereo unspecified)

- pIC50 (Translocator protein [2]): 6.00
Structure (SMILES): C=Cc1c(C)c2cc3nc(c4c5[nH]c(cc6nc(cc1[nH]2)C(C)=C6CC)c(C)c5C(=O)C4)[C@@H](CCC(=O)N(C)CCN(C)C(=O)c1cc2ccccc2c(-c2ccccc2I)n1)[C@@H]3C

The next lines start with the molecule.

Structure (SMILES): C=Cc1c(C)c2cc3nc(c4c5[nH]c(cc6nc(cc1[nH]2)C(C)=C6CC)c(C)c5C(=O)C4)[C@@H](CCC(=O)N(C)CCCCCCN(C)C(=O)c1cc2ccccc2c(-c2ccccc2I)n1)[C@@H]3C
- pIC50 (Translocator protein [2]): 6.68

Structure (SMILES): C=Cc1c(C)c2cc3nc(c4c5[nH]c(cc6nc(cc1[nH]2)C(C)=C6CC)c(C)c5C(=O)C4)[C@@H](CCC(=O)NCCNC(=O)c1cc2ccccc2c(-c2ccccc2I)n1)[C@@H]3C
- pIC50 (Translocator protein [2]): 5.66

Structure (SMILES): C=Cc1c(C)c2cc3nc(c4c5[nH]c(cc6nc(cc1[nH]2)C(C)=C6CC)c(C)c5C(=O)C4)[C@@H](CCC(=O)NCCCCCCNC(=O)c1cc2ccccc2c(-c2ccccc2I)n1)[C@@H]3C
- pIC50 (Translocator protein [2]): 6.51
- Drug uptake (MDA-MB-231 [4]): Active
- pKd (Translocator protein [5]): 7.40
- Activity (MDA-MB-231 [6]): 20%
- Drug uptake (MDA-MB-231 [7]): Active

Structure (SMILES): CCCCCCOC(C)c1c(C)c2cc3nc(c4c5[nH]c(cc6nc(cc1[nH]2)C(C)=C6CC)c(C)c5C(=O)C4)[C@@H](CCC(=O)NCCCCCCNC(=O)c1cc2ccccc2c(-c2ccccc2I)n1)[C@@H]3C (stereo partly specified)
- Drug uptake (MDA-MB-231 [7]): Active
- Drug uptake (MDA-MB-231 [8]): Active

Structure (SMILES): C=Cc1c(C)c2cc3nc(c4c5[nH]c(cc6nc(cc1[nH]2)C(C)=C6CC)c(C)c5C(=O)C4)[C@@H](CCC(=O)NCCCCCCN)[C@@H]3C
- pIC50 (Translocator protein [2]): 4.60
- Drug uptake (MDA-MB-231 [4]): Active
- Activity (MDA-MB-231 [6]): 0%

Structure (SMILES): C=Cc1c(C)c2cc3nc(c4c5[nH]c(cc6nc(cc1[nH]2)C(C)=C6CC)c(C)c5C(=O)C4)[C@@H](CCC(=O)NCCN)[C@@H]3C
- pIC50 (Translocator protein [2]): 5.25
